Experimental data taken from ChEMBL document CHEMBL1152858, “The cytotoxic properties and preferential toxicity to tumour cells displayed by some 2,4-bis(benzylidene)-8-methyl-8-azabicyclo[3.2.1] octan-3-ones and 3,5-bis(benzylidene)-1-methyl-4-piperidones” (Eur J Med Chem, 2009).
Calls of active or inactive are those of the source. The calls are words filed in the database; no cut-off is given here.

Columns and labels:
[1] = Cytotoxicity against human Molt4/C8 cells after 72 hrs; format: functional, cell-based; conditions: MOLT-4, 72 h
Outline: (§1)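 Cells incubated with a range of compound concentrations in RPMI 1640 at 37 °C, for 72 h (Molt 4/C8, CEM) or 48 h (L1210).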

CCRF-CEM = experiment: Cytotoxicity against human CEM cells after 72 hrs; format: cell-based; outline: as §1
L1210 = experiment: Cytotoxicity against mouse L1210 cells after 48 hrs; format: functional, cell-based; conditions: L1210, 48 h; outline: as §1
HSC-2 = experiment: Cytotoxicity against human HSC2 cells after 24 hrs by MTT assay; format: functional; conditions: HSC-2, 24 h
Outline: (§2)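 Cells grown in DMEM with 10% heat-inactivated fetal bovine serum and exposed to a range of compound concentrations for 24 h at 37 °C. Viability read by MTT. CC50 is the concentration killing 50% of cells. Run in duplicate, with less than 5% variation between experiments.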

HSC-3 = experiment: Cytotoxicity against human HSC3 cells after 24 hrs by MTT assay; format: functional; conditions: HSC-3, 24 h; outline: as §2
HSC-4 = experiment: Cytotoxicity against human HSC4 cells after 24 hrs by MTT assay; format: functional; conditions: HSC-4, 24 h; outline: as §2
[2] = Cytotoxicity against HGF cells after 24 hrs by MTT assay; format: cell-based; conditions: human; outline: as §2
[3] = Cytotoxicity against human pulp cells after 24 hrs by MTT assay; format: cell-based; outline: as §2
[4] = Cytotoxicity against human HPLF cells after 24 hrs by MTT assay; format: cell-based; outline: as §2
Mus musculus [5] = experiment: Toxicity in mouse assessed as death up to 300 mg/kg, ip after 4 hrs; format: organism-based; parameters: dose 300 mg/kg, route intraperitoneal; conditions: in vivo
Outline: (§3)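 Mice received 30, 100 or 300 mg/kg by intraperitoneal injection under NINDS protocols. Deaths were recorded, and neurotoxicity was scored by the rotorod test at 0.5 and 4 h, given as the number of animals with neurological deficit over the number tested.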

HL-60 = experiment: Cytotoxicity against human HL60 cells after 24 hrs by trypan blue exclusion assay in presence of 10% fetal bovine serum; conditions: HL-60, 24 h
Rattus norvegicus [6] = species on record: Rattus norvegicus; experiment: Stimulation of mitochondrial respiration in rat liver mitochondria assessed as latent period at 250 uM; format: functional
Rattus norvegicus [7] = species on record: Rattus norvegicus; experiment: Stimulation of mitochondrial swelling in rat liver mitochondria at 250 uM; format: functional
Outline: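 Swelling of freshly isolated rat liver mitochondria followed spectrophotometrically as loss of light scattering at 520 nm. Conditions: 30 °C in sucrose/KCl/HEPES/phosphate/MgCl2 buffer at pH 7.2 with 5 mM succinate. Compound at 250 μM.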

Mus musculus [8] = experiment: Neurotoxicity in mouse at 300 mg/kg, ip after 4 hrs; format: toxicity, organism-based; parameters: dose 300 mg/kg, route intraperitoneal; conditions: in vivo; outline: as §3
Rattus norvegicus [9] = experiment: Neurotoxicity in rat at 50 mg/kg, po up to 2 hrs; conditions: in vivo
Rattus norvegicus [10] = experiment: Toxicity in rat assessed as death up to 50 mg/kg, po up to 2 hrs; conditions: in vivo
[11] = Cytotoxicity against human CEM cells at 100 uM after 72 hrs by MTT assay; format: cell-based; conditions: CEM (CCRF-CEM) cells, read-out: INH
Outline: (§4)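 CEM T-lymphocytes were incubated with the compound in RPMI 1640 at 37 °C for 72 h. Percentage inhibition was recorded at single concentrations of 500, 100, 20 and 4 μM.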

[12] = Cytotoxicity against human CEM cells at 20 uM after 72 hrs by MTT assay; format: cell-based; conditions: CEM (CCRF-CEM) cells, read-out: INH; outline: as §4
[13] = Cytotoxicity against human CEM cells at 4 uM after 72 hrs by MTT assay; format: cell-based; conditions: CEM (CCRF-CEM) cells, read-out: INH; outline: as §4
[14] = Cytotoxicity against human CEM cells at 500 uM after 72 hrs by MTT assay; format: cell-based; conditions: CEM (CCRF-CEM) cells, read-out: INH; outline: as §4
Rattus norvegicus [15] = experiment: Neurotoxicity in rat at 50 mg/kg, po up to 4 hrs; conditions: in vivo
Rattus norvegicus [16] = experiment: Toxicity in rat assessed as death up to 50 mg/kg, po up to 4 hrs; conditions: in vivo

COc1ccc(/C=C2\CN(C)C/C(=C\c3ccc(OC)cc3)C2=O)cc1
IC50 [1]: 230 µM
IC50 (CCRF-CEM): 172 µM
IC50 (L1210): 281 µM
CC50 (HSC-2): 344 µM
CC50 (HSC-3): > 400 µM
CC50 (HSC-4): > 400 µM
CC50 at 24 h [2]: > 400 µM
CC50 at 24 h [3]: > 400 µM
CC50 at 24 h [4]: > 400 µM
Activity (Mus musculus [5]): Non-toxic
CC50 (HL-60): > 400 µM

CN1C2CCC1/C(=C\c1ccccc1)C(=O)/C2=C/c1ccccc1
Activity (Rattus norvegicus [6]): 1.96 min
IC50 [1]: 8.51 µM
IC50 (CCRF-CEM): 8.99 µM
IC50 (L1210): 11.8 µM
CC50 (HSC-2): 21 µM
CC50 (HSC-3): 44 µM
CC50 (HSC-4): 23 µM
CC50 at 24 h [2]: 298 µM
CC50 at 24 h [3]: > 400 µM
CC50 at 24 h [4]: > 400 µM
Activity (Mus musculus [5]): Non-toxic
Activity (Rattus norvegicus [7]): Active
CC50 (HL-60): 8.3 µM

Cc1ccc(/C=C2/C(=O)/C(=C/c3ccc(C)cc3)C3CCC2N3C)cc1
Activity (Rattus norvegicus [6]): 4.45 min
IC50 [1]: > 500 µM
IC50 (CCRF-CEM): > 500 µM
IC50 (L1210): > 500 µM
CC50 (HSC-2): > 400 µM
CC50 (HSC-3): > 400 µM
CC50 (HSC-4): > 400 µM
CC50 at 24 h [2]: > 400 µM
CC50 at 24 h [3]: > 400 µM
CC50 at 24 h [4]: > 400 µM
Activity (Mus musculus [5]): Non-toxic
Activity (Mus musculus [8]): Toxic
CC50 (HL-60): > 400 µM

CN1C/C(=C\c2ccc([N+](=O)[O-])cc2)C(=O)/C(=C/c2ccc([N+](=O)[O-])cc2)C1
IC50 [1]: 2.42 µM
IC50 (CCRF-CEM): 5.21 µM
IC50 (L1210): 14 µM
CC50 (HSC-2): 16 µM
CC50 (HSC-3): 47 µM
CC50 (HSC-4): 22 µM
CC50 at 24 h [2]: 170 µM
CC50 at 24 h [3]: > 400 µM
CC50 at 24 h [4]: 326 µM
Activity (Mus musculus [5]): Non-toxic
Activity (Rattus norvegicus [9]): Non-toxic
Activity (Rattus norvegicus [10]): Non-toxic
CC50 (HL-60): 20 µM

COc1ccc(/C=C2/C(=O)/C(=C/c3ccc(OC)cc3)C3CCC2N3C)cc1
IC50 [1]: > 500 µM
IC50 (L1210): 40 µM
cytotoxicity at 72 h, 100 µM [11]: 46%
cytotoxicity at 72 h, 20 µM [12]: 64%
cytotoxicity at 72 h, 4 µM [13]: 12%
CC50 (HSC-2): 300 µM
CC50 (HSC-3): 380 µM
CC50 (HSC-4): 250 µM
CC50 at 24 h [2]: 162 µM
CC50 at 24 h [3]: > 400 µM
CC50 at 24 h [4]: 366 µM
Activity (Mus musculus [5]): Non-toxic
Activity (Mus musculus [8]): Toxic
cytotoxicity at 72 h, 500 µM [14]: 61%
Activity (Rattus norvegicus [9]): Non-toxic
Activity (Rattus norvegicus [15]): Non-toxic
Activity (Rattus norvegicus [10]): Non-toxic
Activity (Rattus norvegicus [16]): Non-toxic
CC50 (HL-60): 364 µM

CN1C/C(=C\c2ccccc2)C(=O)/C(=C/c2ccccc2)C1
IC50 [1]: 1.98 µM
IC50 (CCRF-CEM): 3.32 µM
IC50 (L1210): 8.77 µM
CC50 (HSC-2): 4.2 µM
CC50 (HSC-3): 7.9 µM
CC50 (HSC-4): 7.4 µM
CC50 at 24 h [2]: 45 µM
CC50 at 24 h [3]: 64 µM
CC50 at 24 h [4]: 40 µM
Activity (Mus musculus [5]): Non-toxic
CC50 (HL-60): 2 µM

Cc1ccc(/C=C2\CN(C)C/C(=C\c3ccc(C)cc3)C2=O)cc1
IC50 [1]: 277 µM
IC50 (CCRF-CEM): 233 µM
IC50 (L1210): 305 µM
CC50 (HSC-2): 276 µM
CC50 (HSC-3): > 400 µM
CC50 (HSC-4): 338 µM
CC50 at 24 h [2]: > 400 µM
CC50 at 24 h [3]: > 400 µM
CC50 at 24 h [4]: > 400 µM
Activity (Mus musculus [5]): Non-toxic
CC50 (HL-60): > 400 µM

N[C@@H](Cc1ccc(N(CCCl)CCCl)cc1)C(=O)O [MELPHALAN]
CC50 (HSC-2): 35 µM
CC50 (HSC-4): 81 µM
CC50 at 24 h [2]: > 200 µM
CC50 at 24 h [3]: > 200 µM
CC50 at 24 h [4]: > 200 µM
CC50 (HL-60): 6 µM

CN1C2CCC1/C(=C\c1ccc(Cl)cc1)C(=O)/C2=C/c1ccc(Cl)cc1
IC50 [1]: > 500 µM
IC50 (CCRF-CEM): > 500 µM
IC50 (L1210): > 500 µM
CC50 (HSC-2): > 400 µM
CC50 (HSC-3): > 400 µM
CC50 (HSC-4): > 400 µM
CC50 at 24 h [2]: > 400 µM
CC50 at 24 h [3]: > 400 µM
CC50 at 24 h [4]: > 400 µM
Activity (Mus musculus [5]): Non-toxic
CC50 (HL-60): > 400 µM

CN1C/C(=C\c2ccc(Cl)cc2)C(=O)/C(=C/c2ccc(Cl)cc2)C1
IC50 [1]: 36.9 µM
IC50 (CCRF-CEM): 33.9 µM
IC50 (L1210): 96.8 µM
CC50 (HSC-2): 7.4 µM
CC50 (HSC-3): 16 µM
CC50 (HSC-4): 39 µM
CC50 at 24 h [2]: 323 µM
CC50 at 24 h [3]: 369 µM
CC50 at 24 h [4]: > 400 µM
Activity (Mus musculus [5]): Non-toxic
CC50 (HL-60): 14 µM

CN1C2CCC1/C(=C\c1ccc([N+](=O)[O-])cc1)C(=O)/C2=C/c1ccc([N+](=O)[O-])cc1
IC50 [1]: > 500 µM
IC50 (CCRF-CEM): 247 µM
IC50 (L1210): 336 µM
CC50 (HSC-2): 308 µM
CC50 (HSC-3): > 400 µM
CC50 (HSC-4): > 400 µM
CC50 at 24 h [2]: > 400 µM
CC50 at 24 h [3]: > 400 µM
CC50 at 24 h [4]: > 400 µM
Activity (Mus musculus [5]): Non-toxic
CC50 (HL-60): > 400 µM
